Results taken from ChEMBL document CHEMBL4513216, “Probing the Open Global Health Chemical Diversity Library for Multistage-Active Starting Points for Next-Generation Antimalarials” (ACS Infect Dis, 2020).

experiment: Toxicity liver stage against HepG2, at 10uM; type: cell-based; design: test concentration 10 uM, cell line HepG2-A16-CD81EGFP; details: human, HepG2-A16-CD81EGFP cells; read-out: INHIBITION
How it was run: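 Uninfected HepG2-A16-CD81EGFP cells, 3 × 10^3 per well, 1536-well, plated on prespotted compound at 10 μM final, parasite-free screening media added to match infected plates; puromycin 10 μM positive, DMSO 0.5% negative; run in parallel with 48 h PbLuc assay at 37 °C, 5% CO2; viability by CellTiter-Glo luminescence, normalized to controls.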

SMILES	cytotoxicity at 10 µM
CC[C@H](C)[C@H](NC(=O)Cn1ccc2ccc(F)cc21)C(=O)OC	4.12%
CCc1c(C)sc2c1c(N)nc(=O)n2CCN1CCCCC1	9.49%
CCCc1cc(=O)[nH]c2nnc(SCC(=O)NC(C)(C)C)n12	9.57%
CC(C)(C)S(=O)(=O)c1ccc(N2CCN(c3ccccc3)CC2)nn1	-4.81%
CC(C)C(=O)N1CCC2(CC1)NC(=O)[C@H]1CN(Cc3cccnc3)C[C@H]12	-0.331%
CC(=O)N1CCc2[nH]nc(C(=O)N3CCOCC3)c2C1	-7.37%
O=C(C1CCCC1)N1C[C@H]2CNC[C@H]2C1	1.47%
CN(C)CC(=O)N1CC2(CCN(S(=O)(=O)c3ccccc3)C2)C1	-6.34%
CCS(=O)(=O)N1CCC2(CC(=O)N(c3ccccc3C)C2)C1 (stereo not given)	2.82%
CC(=O)N1[C@H](CN(C)C)C[C@@H]2CN(C(=O)c3ccsc3)CC[C@@H]21	-0.744%
CC(C)NC(=O)c1ccc2c(c1)C(c1nc[nH]n1)CN2S(C)(=O)=O (stereo not given)	-132%
c1cc(CN2CCO[C@@H]3CNC[C@@H]32)co1	6.71%
CS(=O)(=O)N1CCCC12CCCN(C(=O)c1ccc[nH]1)C2 (stereo not given)	-145%
CNC(=O)c1cc2c(nc1NC(C)C)CCNCC2	0.102%
N#Cc1ccc(OC[C@]23COC[C@H]2CN(Cc2ccccn2)C3)nc1	-0.182%
CCOCC(=O)N1CCn2cc(CN(C)Cc3ccco3)nc2C1	4.73%
Cn1c(=O)c2sccc2n(CC(=O)Nc2cccc(Cl)c2)c1=O	5.86%
Cc1noc(C)c1CN1CC2(CCN(C(=O)c3c[nH]cn3)C2)CC1=O (stereo not given)	-5.23%
O=C(c1ccn(COc2ccc(F)cc2)n1)N1CCCCCC1	9.84%
COCCCNC(=O)c1cc(OC)c2ccoc2c1	16.9%
CC(C)N1CCOC(c2ccnc(N(C)C)n2)C1 (stereo not given)	-0.104%
COc1ccccc1C1(O)CCCN(C(=O)c2ccnn2C(C)C)C1 (stereo not given)	2.59%

SMILES	cytotoxicity at 10 µM
CC(=O)NCC(=O)N1CCOC(c2cccc(N)n2)C1 (stereo not given)	-4.68%
Cc1noc(CN2CCN(C(C)C(=O)NCc3cccs3)CC2)n1 (stereo not given)	17.2%
Cc1noc(C)c1CN(C)c1nccc(C(F)(F)F)n1	-4.73%
CC(C)(C)CC(=O)Nc1cnn(-c2ccccc2S(C)(=O)=O)c1	3.69%
CCOc1cccc(NC(=O)c2cnc(C)cn2)n1	4.14%
NC(=O)COc1cccc(Cn2cccn2)c1	-1.13%
COCCOCC1CCN(C(=O)c2ccc3[nH]cnc3c2)C1 (stereo not given)	-5.73%
CN(Cc1cnn(C)c1)C(=O)Nc1cccnc1-n1cccn1	-1.32%
CC(c1ccccc1)N(C)CC(=O)NCCC#N (stereo not given)	3.52%
COc1cccc(-c2cc(NCc3nccn3C)n(C)n2)c1	0.684%
Cc1ccnc(NC(=O)c2ccc(F)c(S(=O)(=O)NC3CC3)c2)c1	10.4%
CN(CCOc1ccc(C#N)cc1)CC1CC1	1.47%
COc1c(C2CCCN2CC(=O)Nc2nccs2)c(C)nn1C (stereo not given)	-2.38%
NS(=O)(=O)CCN1CCN(c2ccccc2O)CC1	9.1%
Cc1ccc(C(=O)N(Cc2ccc(F)cc2F)C2CC2)c(=O)[nH]1	-2.01%
O=C(Cc1cccs1)NCC1(O)CCSCC1	-10.5%
CCc1nc(CCNC(=O)NC2CC(=O)N(C(C)(C)C)C2)cs1 (stereo not given)	-1.51%
CC(C)(C)NC(=O)CN1CCCN(Cc2cc(C#N)ccc2F)CC1	-4.62%
CCN(CC)c1ccc(NC(=O)N2CCc3sccc3C2)cn1	-5%
Cc1ccc(Br)c(S(=O)(=O)NCc2ccnn2C)c1	0.67%
CC(Nc1cccc(COCc2ccco2)c1)C(=O)NC(N)=O (stereo not given)	-5.65%
COc1cc(F)ccc1N(C)Cc1ccncc1	-3.64%

SMILES	cytotoxicity at 10 µM
CCS(=O)(=O)CCN(CC1CCCO1)C1CCCC1 (stereo not given)	-3.52%
CCCn1nc(C(=O)N2CCCC2c2noc(C)n2)ccc1=O (stereo not given)	3.57%
CN(C(=O)CN1CCC(c2cc3ccccc3[nH]2)CC1)C(C)(C)C#N	6.24%
CC(C)N(Cc1cnn(C)c1)CC1CCCN(S(C)(=O)=O)C1 (stereo not given)	-21.4%
Cc1cccc(N2CCN(C(=O)CC3(O)CCCC3)C(C)C2)n1 (stereo not given)	15.9%
Cc1cc(N(C)C)nc(NCCn2cccn2)n1	5.65%
COc1ccc(CCNC(=O)NC2CCCC2)cc1OC	-10.9%
Cc1cc(NC(=O)NCCc2cccs2)n(C)n1	14.8%
CCc1noc(C(C)N2CCN(c3ccc(C#N)cn3)CC2)n1 (stereo not given)	4.78%
CCc1c(C)nc(C)nc1N1C[C@@H](CN(C)CCN(C)C)[C@@H](CO)C1	-2.07%
CCOc1ccc(CCCC(=O)N2CCC(C(=O)NC)C2)cc1C (stereo not given)	1.85%
N[C@@H]1CCN(Cc2ccc(-c3nc(-c4cccnc4)cc(=O)[nH]3)cc2)C1	9.48%
COc1ccnc(N2Cc3cnc(C(C)(C)C)nc3C2)n1	-9.85%
O=C1N(CCc2ccccc2)CCCC1(O)CNCc1ccc(F)cc1 (stereo not given)	-1.24%
O=C(CCc1cc2n(n1)CCCNC2)N1CCSCC1	8.55%
CC/C=C(\C)CN1CCC(CNC(=O)c2ccc(=O)[nH]c2)CC1	8.06%
CCC(Nc1nccc(C2CCCC2)n1)c1ncccc1C (stereo not given)	-130%
CC(C)Cc1cc(C(=O)NCCc2nnc(N)s2)n(C)n1	0.649%
CC(C)(C)c1ncc2c(n1)CN(C(=O)C(C)(C)n1cccc1)C2	-120%
CCc1nccc(CN2CCC(CNC(=O)c3occc3C)C2)n1 (stereo not given)	6.95%
CC(=O)c1ccc(N2CCC3(CCC(=O)N(C4CC4)C3)CC2)nc1	4.36%
O=C(Cc1ccc(O)c(F)c1)N1CCN(CC2CC2)[C@@H]2CS(=O)(=O)C[C@@H]21	-2.06%

SMILES	cytotoxicity at 10 µM
COc1cc(NCC(O)CN2CCCCCC2)ncn1 (stereo not given)	2.8%
CN(CCO)c1nc(-c2ccccn2)nc2c1CCNC2	-4.12%
COC(=O)C1CCN(C(=O)c2cccc(NS(C)(=O)=O)c2C)CC1	-6.71%
COCC(=O)N1Cc2c(-c3cccc(C)c3)nc(N)nc2C1C (stereo not given)	-0.607%
CCCC(=O)N1CCN(c2cc(-n3cnc(C)c3C)nc(C)n2)CC1	-1.89%
COc1cc(F)c(CN2CCN(CC(C)C)C(=O)C2C)cc1OC (stereo not given)	1.63%
CCN1CCN(C[C@@H]2CN(c3ncccc3Cl)C[C@@H]2CO)CC1	-4.81%
CCC(NC(=O)c1nn(C)cc1C(=O)O)c1ccc(C)cc1 (stereo not given)	-3.42%
CC1CCN(CCNC(=O)c2ccn(-c3ccccc3)n2)CC1	-5.99%
Cc1cc(C)n(CC2CCCN2Cc2ncc(C(C)(C)C)o2)n1 (stereo not given)	-1.64%
O=C(CNC(=O)c1ccc2c(c1)CCC2)NCCNc1ncccn1	-6.5%
Cc1ncsc1C(=O)NCCc1cccs1	-15.3%
CCc1noc(C)c1C(=O)NCC(c1ccc(C)cc1)N(C)C (stereo not given)	-5.57%
CN(C)c1ccc(CNC(=O)Nc2ccc(S(C)(=O)=O)nc2)cc1	-2.48%
COCC(c1cccc(C(F)(F)F)c1)N(C)C(=O)c1cnccn1 (stereo not given)	-11.7%
Cc1nc(-c2ccsc2)ccc1C(=O)NCC(C)N1CCOCC1 (stereo not given)	-3.92%
Cc1nc(C)n(CC2CCCCN2CC(=O)NC(C2CC2)C2CC2)n1 (stereo not given)	-8.61%
O=C(c1cccc2ncccc12)N1CCC(Nc2cccnn2)CC1	-14.7%
O=C(NCCNc1ncccn1)C1CC(=O)N(Cc2ccccc2)C1 (stereo not given)	-16.2%
COc1cccc(COCC(=O)N2CCCC(n3cncn3)C2)c1 (stereo not given)	-21.1%
Cc1cccnc1NC(=O)NC(C)Cn1cccn1 (stereo not given)	-6.8%
O=C(Cn1nc(-c2ccc(F)cc2)oc1=O)NCc1ccc(F)cc1	4.13%

SMILES	cytotoxicity at 10 µM
O=C(Nc1cnn(CCN2CCOCC2)c1)c1ccccn1	-14.5%
c1cnnc(N2CCCC2CNc2ncnc3c2CCC3)c1 (stereo not given)	-0.626%
Cc1cnn(CCNCc2cccnc2)c1	-0.265%
CN1[C@@H](C(=O)NCC2CC2)C[C@H]2CN(Cc3cccc(C#N)c3)C[C@H]21	-8.22%
O=C(NC1CCC1)[C@@H]1CCO[C@@H]2CCN(C3CCCC3)C[C@H]21	9.05%
CNC(=O)N1CCc2cc(C(=O)N(C)C)c(NCC3CC3)nc2CC1	-0.395%
CN(C)CCN1C(=O)CCC12CCCN(C(=O)c1ccncc1F)C2 (stereo not given)	3.06%
Cn1ccc(C(=O)N2CCOC3(COCCN(CC4CC4)C3)C2)n1 (stereo not given)	7.61%
Cc1ccc(CN2CCC3(CCCC(=O)N3)CC2)s1	-3.45%
Cn1cc(N2C(=O)CC[C@@H]3[C@H]2CCN3Cc2cccc(C#N)c2)cn1	8.51%
Cc1cccc(CN2C(=O)CCC23CCN(C(=O)c2ccco2)CC3)n1	4.17%
CN1CCO[C@H]2CN(C(=O)c3ccncc3F)C[C@H]21	-141%
CCCS(=O)(=O)N1CCC2(CN(c3ccsc3)C(=O)CN2C)C1 (stereo not given)	-21.1%
Cc1ccc(CN2CCC3(CC2)CC3CN(C)Cc2cccnc2)o1 (stereo not given)	-3.76%
COCCN1CCC2(COCc3c(C)nc(N4CCOCC4)nc32)C1 (stereo not given)	-130%
O=C(CC1CCCC1)N1C[C@H](Oc2cccnc2)[C@H]2OCCC[C@H]21	3.82%
Cc1ccc(CN2CCc3[nH]nc(C(=O)N4CCN(C)CC4)c3C2)o1	-8.19%
CCN1C(=O)CCC12CCCN(Cc1ccc(F)cc1)CC2 (stereo not given)	-0.861%
CN1CCN(Cc2cccnc2)C2(CCN(Cc3ccoc3)C2)C1=O (stereo not given)	-2.4%
O=C(C1CCOCC1)N1C[C@H]2CC(OCc3ccccc3)C[C@H]2C1 (stereo not given in full)	-5.59%
O=C(NCC1CCC(c2ccnc3ncnn23)CC1)c1ccccn1 (stereo not given)	3.64%
COCCN1C(=O)[C@@H]2CC[C@H]1CN(Cc1nnc(-c3ccccc3)o1)C2	-4.94%
